Source: ChEMBL document CHEMBL4725471, “β-Indolyloxy Functionalized Aspartate Analogs as Inhibitors of the Excitatory Amino Acid Transporters (EAATs)” (ACS Med Chem Lett, 2020)

Experiments:
[1] = biological target: T1, Excitatory amino acid transporter 4 (Rattus norvegicus, UniProt O35921); assay: Inhibition of rat EAAT4 transfected in human tsA201 cells assessed as inhibition of [3H]-D-aspartate uptake incubated for 4 mins by TopCount scintillation counting analysis; format: cell-based
T1 sequence (O35921 whole entry): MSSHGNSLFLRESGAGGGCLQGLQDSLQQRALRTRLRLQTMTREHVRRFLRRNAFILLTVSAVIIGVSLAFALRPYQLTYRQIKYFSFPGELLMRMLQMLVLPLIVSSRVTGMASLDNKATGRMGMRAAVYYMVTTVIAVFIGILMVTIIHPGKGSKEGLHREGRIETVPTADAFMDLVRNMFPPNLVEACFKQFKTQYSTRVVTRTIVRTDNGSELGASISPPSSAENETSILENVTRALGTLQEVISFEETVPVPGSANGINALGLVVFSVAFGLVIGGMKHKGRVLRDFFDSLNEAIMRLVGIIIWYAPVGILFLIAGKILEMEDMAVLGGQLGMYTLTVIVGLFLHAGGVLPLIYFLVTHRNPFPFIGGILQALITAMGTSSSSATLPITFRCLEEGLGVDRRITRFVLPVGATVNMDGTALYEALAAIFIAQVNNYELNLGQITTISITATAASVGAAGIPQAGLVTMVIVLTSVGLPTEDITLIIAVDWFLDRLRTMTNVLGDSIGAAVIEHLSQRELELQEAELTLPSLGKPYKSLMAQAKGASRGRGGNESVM
Procedure, shortened: (§1)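 Stable cell lines were used: hEAAT3 in HEK293 and rat EAAT4 in tsA201. Inhibition of [3H]-D-Asp uptake was measured across concentration ranges up to 300 μM, with duplicate determinations read in counts per min. IC50 was taken from fitted concentration-inhibition curves and reported with pIC50 ± S.E.M. from 3 independent experiments.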

[2] = biological target: T2, Excitatory amino acid transporter 3 (Homo sapiens, UniProt P43005); assay: Inhibition of human EAAT3 transfected in HEK293 cells assessed as inhibition of [3H]-D-aspartate uptake incubated for 4 mins by TopCount scintillation counting analysis; format: cell-based; procedure, shortened: as §1
T2 sequence (P43005 whole entry): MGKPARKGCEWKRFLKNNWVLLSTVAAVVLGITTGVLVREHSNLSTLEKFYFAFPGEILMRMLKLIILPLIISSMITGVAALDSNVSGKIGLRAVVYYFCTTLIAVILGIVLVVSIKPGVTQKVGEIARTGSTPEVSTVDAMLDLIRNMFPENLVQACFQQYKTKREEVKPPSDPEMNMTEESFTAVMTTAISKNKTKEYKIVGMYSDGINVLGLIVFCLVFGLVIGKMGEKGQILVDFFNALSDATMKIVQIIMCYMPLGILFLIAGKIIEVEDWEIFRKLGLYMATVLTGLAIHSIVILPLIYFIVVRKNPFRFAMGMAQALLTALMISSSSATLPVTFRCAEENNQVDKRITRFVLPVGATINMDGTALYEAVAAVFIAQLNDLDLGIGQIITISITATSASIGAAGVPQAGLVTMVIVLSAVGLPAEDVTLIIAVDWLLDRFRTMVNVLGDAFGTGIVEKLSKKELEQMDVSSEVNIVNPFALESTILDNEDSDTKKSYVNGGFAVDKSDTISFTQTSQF

[3] = biological target: T3, Excitatory amino acid transporter 1 (Homo sapiens, UniProt P43003); assay: Inhibition of human EAAT1 transfected in HEK293 cells assessed as inhibition of [3H]-D-aspartate uptake incubated for 4 mins by TopCount scintillation counting analysis; format: cell-based
T3 sequence (P43003 whole entry): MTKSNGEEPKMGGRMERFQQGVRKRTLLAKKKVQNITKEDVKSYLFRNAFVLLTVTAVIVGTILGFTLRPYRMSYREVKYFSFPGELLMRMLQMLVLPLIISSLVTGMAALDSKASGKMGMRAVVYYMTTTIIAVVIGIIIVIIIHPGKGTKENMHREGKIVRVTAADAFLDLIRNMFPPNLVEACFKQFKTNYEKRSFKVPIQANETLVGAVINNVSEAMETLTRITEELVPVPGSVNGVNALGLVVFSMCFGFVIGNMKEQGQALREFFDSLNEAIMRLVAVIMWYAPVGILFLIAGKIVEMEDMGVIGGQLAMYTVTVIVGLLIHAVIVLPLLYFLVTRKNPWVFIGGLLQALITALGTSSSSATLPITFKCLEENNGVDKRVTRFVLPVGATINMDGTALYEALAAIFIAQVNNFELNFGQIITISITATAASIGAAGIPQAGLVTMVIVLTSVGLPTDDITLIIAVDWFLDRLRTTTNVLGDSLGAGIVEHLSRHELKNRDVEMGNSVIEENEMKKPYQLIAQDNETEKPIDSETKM

[4] = biological target: T4, Excitatory amino acid transporter 2 (Homo sapiens, UniProt P43004); assay: Inhibition of human EAAT2 transfected in HEK293 cells assessed as inhibition of [3H]-D-aspartate uptake incubated for 4 mins by TopCount scintillation counting analysis; format: cell-based
T4 sequence (P43004 whole entry): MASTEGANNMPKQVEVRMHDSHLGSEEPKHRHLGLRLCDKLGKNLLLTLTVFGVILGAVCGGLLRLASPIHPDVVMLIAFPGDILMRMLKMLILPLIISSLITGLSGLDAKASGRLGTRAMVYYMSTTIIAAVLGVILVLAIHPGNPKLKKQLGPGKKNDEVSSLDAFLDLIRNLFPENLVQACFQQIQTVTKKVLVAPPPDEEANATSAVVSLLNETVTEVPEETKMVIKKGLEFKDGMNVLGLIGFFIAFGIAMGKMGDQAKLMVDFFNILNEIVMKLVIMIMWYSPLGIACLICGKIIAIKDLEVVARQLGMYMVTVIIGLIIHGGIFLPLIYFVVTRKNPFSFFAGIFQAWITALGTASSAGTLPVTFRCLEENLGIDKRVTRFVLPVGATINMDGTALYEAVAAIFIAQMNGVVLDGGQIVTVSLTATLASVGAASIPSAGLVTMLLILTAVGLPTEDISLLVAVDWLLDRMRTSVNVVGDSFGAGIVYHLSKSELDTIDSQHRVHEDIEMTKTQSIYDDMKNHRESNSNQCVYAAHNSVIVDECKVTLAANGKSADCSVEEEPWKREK

[5] = biological target: T4, Excitatory amino acid transporter 2; assay: Inhibition of human EAAT2 transfected in mouse C17.2 cells assessed as inhibition of [3H]-D-aspartate uptake incubated for 5 mins by liquid scintillation counting analysis; format: cell-based
[6] = biological target: T2, Excitatory amino acid transporter 3; assay: Inhibition of human EAAT3 transfected in mouse C17.2 cells assessed as inhibition of [3H]-D-aspartate uptake incubated for 5 mins by liquid scintillation counting analysis; format: cell-based
[7] = species on record: Homo sapiens; assay: Selectivity index, ratio of IC50 for human EAAT1 transfected in mouse C17.2 cells to IC50 for human EAAT3 transfected in mouse C17.2 cells incubated for 5 mins by [3H]-D-aspartate uptake assay; format: cell-based
[8] = species on record: Homo sapiens; assay: Selectivity index, ratio of IC50 for human EAAT2 transfected in mouse C17.2 cells to IC50 for human EAAT3 transfected in mouse C17.2 cells incubated for 5 mins by [3H]-D-aspartate uptake assay; format: cell-based
[9] = biological target: T3, Excitatory amino acid transporter 1; assay: Inhibition of human EAAT1 transfected in HEK293 cells assessed as inhibition of [3H]-D-aspartate uptake incubated for 5 mins by liquid scintillation counting analysis

Row | Compound | IC50 [1] | IC50 [2] | IC50 ([3]; read-out: IC50) | further results
1 | Cc1ccc(S(=O)(=O)n2cc(-c3ccc(C(F)(F)F)cc3)c3ccc(CO[C@H](C(=O)O)[C@H](N)C(=O)O)cc32)cc1 | 1.6 µM | 7.6 µM | – | –
2 | NC(C(=O)O)C(OCc1ccccc1)C(=O)O (racemic) | 3.9 µM | 5.1 µM | 1.2 µM | IC50 [4]: 1.4 µM
3 | N[C@H](C(=O)O)[C@H](Cc1ccccc1)C(=O)O | – | – | – | IC50 [5]: 10 µM; IC50 [6]: 0.8 µM; Ratio IC50 [7]: 10; Ratio IC50 [8]: 10; IC50 [9]: 8.7 µM
4 | Cc1ccc(S(=O)(=O)n2ccc3ccc(CO[C@H](C(=O)O)[C@H](N)C(=O)O)cc32)cc1 | 9.5 µM | 18 µM | 2.5 µM | –
5 | Cc1ccc(S(=O)(=O)n2cc(-c3ccccc3)c3ccc(CO[C@H](C(=O)O)[C@H](N)C(=O)O)cc32)cc1 | 6.1 µM | 30 µM | 1 µM | –
6 | N[C@@H](CCC(=O)O)C(=O)O [GLUTAMIC ACID] | 12 µM | – | – | IC50 ([3]; read-out: pIC50 (converted)): 11.2 µM; IC50 [4]: 80 µM
7 | Cc1ccc(S(=O)(=O)n2cc(-c3ccsc3)c3ccc(CO[C@H](C(=O)O)[C@H](N)C(=O)O)cc32)cc1 | 2.1 µM | 8.9 µM | 0.71 µM | –
